According to ChEMBL document CHEMBL2311344, “Development of an in vivo active, dual EP1 and EP3 selective antagonist based on a novel acyl sulfonamide bioisostere” (Bioorg Med Chem Lett, 2013):
Active and inactive are the calls of the source. The calls are words filed in the database; no cut-off is given here.

How the values were obtained:
[1] = Drug metabolism in mouse liver microsomes assessed as cytochrome P450-mediated oxidation; type: ADME, Microsome
[2] = molecular target: T1, Prostaglandin E2 receptor EP3 subtype (Mus musculus, UniProt P30557); test: Antagonist activity at mouse EP3 receptor
T1 sequence (P30557 whole entry): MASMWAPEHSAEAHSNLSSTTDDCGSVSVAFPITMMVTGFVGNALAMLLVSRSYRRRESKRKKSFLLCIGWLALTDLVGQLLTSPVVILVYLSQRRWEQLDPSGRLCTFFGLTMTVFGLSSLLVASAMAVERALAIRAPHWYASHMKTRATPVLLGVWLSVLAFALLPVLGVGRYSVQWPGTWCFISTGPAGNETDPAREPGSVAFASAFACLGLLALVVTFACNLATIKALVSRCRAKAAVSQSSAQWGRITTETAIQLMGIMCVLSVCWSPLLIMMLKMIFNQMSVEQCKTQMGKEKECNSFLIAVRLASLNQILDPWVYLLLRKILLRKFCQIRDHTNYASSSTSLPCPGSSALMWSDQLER
Method in brief: (§1)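 Affinity at mouse EP2, EP3 and EP4 is given as pKI. Signalling through mouse TP is given as pIC50. Mean ± SEM of at least three independent experiments, each run in triplicate.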

[3] = Drug metabolism in mouse liver microsomes assessed as esterase-mediated hydrolysis; type: ADME, Microsome
[4] = molecular target: Prostaglandin E2 receptor EP4 subtype (Mus musculus, UniProt P32240); test: Antagonist activity at mouse EP4 receptor; method in brief: as §1
Prostaglandin E2 receptor EP4 subtype, sequence (P32240 whole entry): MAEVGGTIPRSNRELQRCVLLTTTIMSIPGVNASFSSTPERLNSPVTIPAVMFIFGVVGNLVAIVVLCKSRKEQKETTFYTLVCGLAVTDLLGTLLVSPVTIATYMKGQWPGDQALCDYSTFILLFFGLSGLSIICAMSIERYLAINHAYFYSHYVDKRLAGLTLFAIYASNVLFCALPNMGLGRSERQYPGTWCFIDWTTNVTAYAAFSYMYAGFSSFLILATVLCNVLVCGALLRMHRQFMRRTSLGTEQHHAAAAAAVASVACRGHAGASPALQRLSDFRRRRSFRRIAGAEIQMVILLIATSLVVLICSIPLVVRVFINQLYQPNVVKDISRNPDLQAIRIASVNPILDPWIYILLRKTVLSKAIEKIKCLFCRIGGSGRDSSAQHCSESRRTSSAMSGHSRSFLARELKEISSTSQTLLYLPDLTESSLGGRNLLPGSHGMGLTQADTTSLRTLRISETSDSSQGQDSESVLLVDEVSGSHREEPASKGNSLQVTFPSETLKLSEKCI

Thromboxane A2 receptor = molecular target: T2, Thromboxane A2 receptor (Mus musculus, UniProt P30987); test: Antagonist activity at mouse TP receptor; method in brief: as §1
T2 sequence (P30987 whole entry): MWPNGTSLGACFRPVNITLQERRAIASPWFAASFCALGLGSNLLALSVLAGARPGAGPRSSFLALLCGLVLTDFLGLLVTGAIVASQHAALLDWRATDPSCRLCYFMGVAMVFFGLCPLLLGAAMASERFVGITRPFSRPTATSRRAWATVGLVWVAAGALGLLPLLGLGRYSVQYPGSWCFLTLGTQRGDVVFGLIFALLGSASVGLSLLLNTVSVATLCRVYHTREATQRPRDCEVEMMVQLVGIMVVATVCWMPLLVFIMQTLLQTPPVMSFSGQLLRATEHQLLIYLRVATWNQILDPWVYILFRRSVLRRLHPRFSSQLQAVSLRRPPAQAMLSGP

[5] = molecular target: Prostaglandin E2 receptor EP2 subtype (Mus musculus, UniProt Q62053); test: Antagonist activity at mouse EP2 receptor; method in brief: as §1
Prostaglandin E2 receptor EP2 subtype, sequence (Q62053 whole entry): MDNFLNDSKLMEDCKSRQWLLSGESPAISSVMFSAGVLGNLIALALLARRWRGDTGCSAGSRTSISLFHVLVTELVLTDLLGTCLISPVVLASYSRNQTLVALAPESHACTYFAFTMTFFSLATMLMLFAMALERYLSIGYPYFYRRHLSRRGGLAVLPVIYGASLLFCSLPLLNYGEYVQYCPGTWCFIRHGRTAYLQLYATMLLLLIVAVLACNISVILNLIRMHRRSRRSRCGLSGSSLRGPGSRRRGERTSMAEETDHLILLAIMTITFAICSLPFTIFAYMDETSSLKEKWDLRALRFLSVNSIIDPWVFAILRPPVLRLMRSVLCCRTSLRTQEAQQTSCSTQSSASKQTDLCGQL

[6] = molecular target: T3, Prostaglandin E2 receptor EP1 subtype (Mus musculus, UniProt P35375); test: Antagonist activity at mouse EP1 receptor expressed in CHOK1 cells assessed as inhibition of 17PTPGE2-induced calcium influx; type: functional, cell-based, CHO-K1
T3 sequence (P35375 whole entry): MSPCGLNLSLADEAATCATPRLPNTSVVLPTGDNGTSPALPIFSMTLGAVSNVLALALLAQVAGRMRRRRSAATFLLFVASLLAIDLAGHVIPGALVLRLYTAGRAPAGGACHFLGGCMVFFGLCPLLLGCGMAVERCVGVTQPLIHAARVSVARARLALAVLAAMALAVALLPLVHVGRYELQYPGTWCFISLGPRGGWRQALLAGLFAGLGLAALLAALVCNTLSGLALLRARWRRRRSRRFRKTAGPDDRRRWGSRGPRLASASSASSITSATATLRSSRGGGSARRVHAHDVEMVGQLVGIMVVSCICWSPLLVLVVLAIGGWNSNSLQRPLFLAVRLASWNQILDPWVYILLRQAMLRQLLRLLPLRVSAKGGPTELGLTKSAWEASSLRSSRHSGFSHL
Method in brief: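 CHOk1 cells expressing mouse EP1 were treated with six antagonist concentrations, then challenged with a concentration range of the EP1 agonist 17-phenyl-ω-trinor PGE2. pKD/KD came from transformed Schild regression of the concentration-response curves. Mean ± SEM of at least two independent experiments, each in duplicate.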

Plasma = test: Fraction unbound in mouse plasma; type: ADME, cell-free
[7] = Volume of distribution at steady state in mouse at 1 mg/kg, iv; type: ADME, organism-based; design: dose 1 mg/kg, route intravenous; details: in vivo, read-out: Vdss
Method in brief: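 Mouse plasma pharmacokinetics after a single intravenous 1 mg/kg dose. Systemic plasma clearance and volume of distribution predicted at steady state were derived from the IV data. A separate oral arm at 10 mg/kg was used for bioavailability.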

[8] = Oral bioavailability in mouse at 10 mg/kg; type: ADME, organism-based; details: in vivo
Method in brief: (§2)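 Mice were dosed IV at 1 mg/kg or orally at 10 mg/kg. From plasma, the following were derived: systemic plasma clearance, Vss, t1/2 and oral bioavailability (%F).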

[9] = Half life in mouse at 1 mg/kg, iv; type: ADME, organism-based; design: dose 1 mg/kg, route intravenous; details: in vivo
Method in brief: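 Single intravenous dose of 1 mg/kg given to mice. Half-life was derived from systemic plasma levels. Plasma clearance (CLp) and steady-state volume of distribution (Vss) came from the same study. A separate 10 mg/kg oral arm was run for bioavailability.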

[10] = Plasma clearance in mouse at 1 mg/kg, iv; type: ADME, organism-based; design: dose 1 mg/kg, route intravenous; method in brief: as §2
[11] = molecular target: T4, Prostaglandin E2 receptor EP1 subtype (Mus musculus) (UniProt P35375); test: Antagonist activity at mouse EP1 receptor expressed in CHOK1 cells assessed as inhibition of 17PTPGE2-induced calcium influx at >100 uM; type: functional, cell-based; details: CHO-K1
T4 sequence (whole entry): T3 sequence (P35375 whole entry)

Mus musculus [12] = test: Antihypertensive activity in mouse assessed as 17PTPGE2-induced mean arterial pressure at 5 mg/kg, sc administered 2 hr prior to 17PTPGE2-challenge (reference value: 50.3 +/- 5.5 mmHg); type: functional, Artery; details: route subcutaneous
Method in brief: (§3)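 Mice were anesthetized, with the left common carotid artery and right jugular vein cannulated. Arterial pressure was recorded directly via the carotid catheter. Test agent or vehicle was given 5 mg/kg sc. After 2 h, an IV bolus went through the jugular catheter: 20 μg/kg 17-phenyl-ω-trinor PGE2 (EP1) or 10 μg/kg sulprostone (EP3). Read-out was change in MAP. n = 3 per group; two-tailed Student's t test.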

Mus musculus [13] = test: Antihypertensive activity in mouse assessed as sulprostone-induced mean arterial pressure at 5 mg/kg, sc administered 2 hr prior to sulprostone-challenge (reference value: 53.3 +/- 2.3 mmHg); type: functional, Artery; details: route subcutaneous; method in brief: as §3
[14] = Drug metabolism in mouse liver microsomes assessed as cytochrome P450-mediated benzylic oxidation; type: ADME, Microsome
Mus musculus [15] = test: Cmax in mouse at 5 mg/kg, sc; type: ADME, organism-based; design: dose 5 mg/kg, route subcutaneous; details: in vivo
Method in brief: (§4)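 Subcutaneous dose of 5 mg/kg in mice (n = 3). Plasma sampled intermittently to build a concentration-time profile. Cmax, tmax and AUC were taken from that profile.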

Mus musculus [16] = test: AUC in mouse at 5 mg/kg, sc; type: ADME, organism-based, Plasma; design: dose 5 mg/kg, route subcutaneous; details: in vivo; method in brief: as §4
Mus musculus [17] = test: Antihypertensive activity in mouse assessed as effect on phenylephrine-induced vasopressor activity at 5 mg/kg, sc administered 2 hrs prior to phenylephrine-challenge; type: functional, organism-based; design: dose 5 mg/kg
Method in brief: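 In the same anesthetized, carotid/jugular-cannulated mouse preparation, phenylephrine 10 μg/kg was given as an IV bolus 2 h after 5 mg/kg sc pretreatment. The change in arterial pressure served as the non-EP vasoconstriction control.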

[18] = Drug metabolism in mouse liver microsomes assessed as cytochrome P450-mediated methylene linker oxidation; type: ADME, Microsome
Mus musculus [19] = test: Tmax in mouse at 5 mg/kg, sc; type: ADME, organism-based; design: dose 5 mg/kg, route subcutaneous; details: in vivo; method in brief: as §4
[20] = Drug metabolism in mouse liver microsomes assessed as esterase-mediated sulfonamide hydrolysis; type: ADME, Microsome

SMILES | Ki [2] | Ki [4] | pIC50 (Thromboxane A2 receptor) | Ki [5] | Kd ([6]; read-out: Kd) | further results
O=C(NC1CC2CCC1C2)c1cccc(Cc2cc(Cl)ccc2OCc2ccc(Cl)cc2F)n1 (stereo not drawn) | > 1000 nM | > 1000 nM | < 6 | > 1000 nM | 2190 nM | 
Cc1ccc(S(=O)(=O)NC(=O)c2cccc(Cc3cc(Cl)ccc3OCc3ccc(Cl)cc3F)n2)cc1 | > 1000 nM | > 1000 nM | < 6 | > 1000 nM | 214 nM | 
CC(C)(C)NC(=O)c1cccc(Cc2cc(Cl)ccc2OCc2ccc(Cl)cc2F)n1 | > 1000 nM | > 1000 nM | < 6 | > 1000 nM | 4360 nM | 
O=C(NCC1CC1)c1cccc(Cc2cc(Cl)ccc2OCc2ccc(Cl)cc2F)n1 | > 1000 nM | > 1000 nM | < 6 | > 1000 nM | 549 nM | 
O=C(NC1CCC1)c1cccc(Cc2cc(Cl)ccc2OCc2ccc(Cl)cc2F)n1 | > 1000 nM | > 1000 nM | < 6 | > 1000 nM | 912 nM | 
CCC(C)NC(=O)c1cccc(Cc2cc(Cl)ccc2OCc2ccc(Cl)cc2F)n1 (stereo not drawn) | > 1000 nM | > 1000 nM | < 6 | > 1000 nM | 1380 nM | 
CCCS(=O)(=O)NC(=O)c1cccc(Cc2cc(Cl)ccc2OCc2ccc(Cl)cc2F)n1 | > 1000 nM | > 1000 nM | < 6 | > 1000 nM |  | Activity [11]: inactive
CCN(CC)C(=O)c1cccc(Cc2cc(Cl)ccc2OCc2ccc(Cl)cc2F)n1 | > 1000 nM | > 1000 nM | < 6 | > 1000 nM | 447 nM | 
NC(=O)c1cccc(Cc2cc(Cl)ccc2OCc2ccc(Cl)cc2F)n1 | > 1000 nM | > 1000 nM | < 6 | > 1000 nM | 2630 nM | 

More lines, main results first:

Ki [2] | Ki [4] | pIC50 (Thromboxane A2 receptor) | Ki [5] | Kd ([6]; read-out: Kd) | SMILES | further results
214 nM | > 1000 nM | < 6 | > 1000 nM | 302 nM | CC(C)CNC(=O)c1cccc(Cc2cc(Cl)ccc2OCc2ccc(Cl)cc2F)n1 | Drug metabolism [1]: Active; Drug metabolism [3]: Active; Fu (Plasma): 0.01
> 1000 nM | > 1000 nM | < 6 | > 1000 nM | 15800 nM | O=C(c1cccc(Cc2cc(Cl)ccc2OCc2ccc(Cl)cc2F)n1)N1CCCC1 | 
> 1000 nM | > 1000 nM |  | 1740 nM | 47.9 nM | O=C(O)c1cccc(Cc2cc(Cl)ccc2OCc2ccc(Cl)cc2F)n1 | Vd [7]: 0.9 L/kg; bioavailability [8]: 13.8%; half-life [9]: 1.08 h; Fu (Plasma): 0.005; clearance [10]: 59.2 mL/min/kg
66.1 nM | > 1000 nM | < 6 | > 1000 nM | 214 nM | O=C(NS(=O)(=O)c1ccc(Cl)c(Cl)c1)c1cccc(Cc2cc(Cl)ccc2OCc2ccc(Cl)cc2F)n1 | 
204 nM | > 1000 nM | < 6 | > 1000 nM | 53.7 nM | O=C(NS(=O)(=O)c1cc(Cl)ccc1Cl)c1cccc(Cc2cc(Cl)ccc2OCc2ccc(Cl)cc2F)n1 | Kd ([6]; read-out: pKd (converted)): 56.2 nM
107 nM | > 1000 nM | < 6 | > 1000 nM | 40.7 nM | O=C(NS(=O)(=O)c1ccc(Cl)cc1)c1cccc(Cc2cc(Cl)ccc2OCc2ccc(Cl)cc2F)n1 | Activity (Mus musculus [12]): 27 mmHg; Activity (Mus musculus [13]): 32 mmHg; Drug metabolism [14]: Active; Cmax (Mus musculus [15]): 504 nM; AUC (Mus musculus [16]): 7.508 µM·h; Activity (Mus musculus [17]): inactive; Drug metabolism [18]: Active; Fu (Plasma): 0.004; Tmax (Mus musculus [19]): 2 h; Drug metabolism [20]: Active
